In PMC4969713 (Journal of Alzheimer's Disease, 2016):
Where a name gives a salt, the structure may show the parent alone.

Legend:
histamine H2 receptor = histamine H2 receptor (Homo sapiens, UniProt P25021); test: Radioligand binding competition, histamine H2
5-HT2C receptor = target: T1, 5-HT2C receptor (Homo sapiens, UniProt P28335); test: Radioligand binding competition, 5-HT2C; settings: Ki
T1 sequence (P28335 33-458): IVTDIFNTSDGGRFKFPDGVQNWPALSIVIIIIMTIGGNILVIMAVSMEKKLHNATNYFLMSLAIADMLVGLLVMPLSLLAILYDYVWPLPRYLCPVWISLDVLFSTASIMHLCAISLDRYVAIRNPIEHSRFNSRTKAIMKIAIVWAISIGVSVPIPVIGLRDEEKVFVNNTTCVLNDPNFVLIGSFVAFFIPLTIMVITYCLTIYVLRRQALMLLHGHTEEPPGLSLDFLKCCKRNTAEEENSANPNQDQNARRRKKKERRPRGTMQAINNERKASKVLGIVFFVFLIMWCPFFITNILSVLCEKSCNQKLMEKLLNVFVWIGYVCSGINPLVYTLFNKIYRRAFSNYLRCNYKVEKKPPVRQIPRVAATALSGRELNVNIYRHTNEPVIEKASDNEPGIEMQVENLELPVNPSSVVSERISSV

Adrenergic α2C = Adrenergic α2C (Homo sapiens, UniProt P18825); test: Radioligand competition, adrenergic α2C; type: binding
guinea pigs = test: Q-T interval, guinea pigs; type: in vivo; settings: 10 mg/kg IP
[1] = target: calcium channels of N type (Homo sapiens, UniProt Q00975); test: Target panel binding, calcium channel N type
5-HT1B receptor = settings: Table 2; cited from earlier work
Caco-2 permeability = settings: human
imidazoline I2 receptor = test: Radioligand binding competition, imidazoline I2
male Long Evans rats = test: Geller-Seifter conflict test; type: in vivo; settings: IV, 5 min before test
Procedure, shortened: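 Male Long Evans rats were food-deprived for 24 h, with at least 5 per group. Test compound was given IV via tail vein 5 min before testing. The test ran two 30-min sessions, unpunished and punished (conflict), with lever presses counted. Results were expressed as relative change versus the vehicle group.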

[2] = Phase I pharmacokinetics, single PO dose; type: in vivo, human; settings: human, blood, po
Wistar rats = test: 180 days toxicity, rats; type: in vivo
5-HT2A receptor = 5-HT2A receptor (Homo sapiens, UniProt P28223); test: Radioligand binding competition, 5-HT2A
hKvLQT1-hminK (IKs) = hKvLQT1-hminK (IKs) (Homo sapiens, UniProt P51787); test: Cardiac channel inhibition, IKs; type: cell-based
sodium channel (Site 2) = test: Target panel binding, sodium channel
CYP2D6 = CYP2D6 (Homo sapiens, UniProt P10635); test: Metabolism by recombinant CYP2D6; type: in vitro ADME
5-HT2B receptor = 5-HT2B receptor (Rattus norvegicus, UniProt P30994); test: Rat stomach fundus contraction assay
hKv4.3-hKCh1P2.2 (Ito) = hKv4.3-hKCh1P2.2 (Ito) (Homo sapiens, UniProt Q9UK17); test: Cardiac channel inhibition, Ito; type: cell-based
H1 receptor = H1 receptor (Homo sapiens, UniProt P35367); test: Histamine-induced Ca2+ mobilization in SK-N-SH cells; type: cell-based
Procedure, shortened: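 SK-N-SH cells challenged with 10μM histamine; transient rise in intracellular free Ca2+ recorded as the response, with test compound examined for blockade of this histamine-evoked signal.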

hERG potassium channel = hERG potassium channel (Homo sapiens, UniProt Q12809); test: hERG single cell patch clamp in HEK cells
hNav1.5 = hNav1.5 (Homo sapiens, UniProt Q14524); test: Cardiac channel inhibition, hNav1.5; type: cell-based
[3] = Metabolism in rat microsomes; type: in vitro ADME; settings: for Remaining quantity: AVN-101 1 μM, RLM
[4] = Dialysis of diluted rat plasma against rat brain homogenate; type: in vitro ADME; settings: 1μM AVN-101 in 20% plasma vs brain homogenate
Procedure, shortened: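 A 48-well semi-permeable-membrane dialysis plate was used. Donor chamber held 20% rat plasma diluted in PBS with 1 μM test compound; acceptor chamber held rat brain homogenate. Both chambers were sampled at several time points, and samples were matrix-equilibrated by cross-adding the opposite matrix. Membrane-permeability controls used 20% plasma in both chambers or PBS in both chambers.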

[5] = tested on: outbreed male and female rats; test: Reproductive toxicology in rats; type: in vivo
Procedure, shortened: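 Outbred male and female rats weighing 220–250 g received test compound in 0.9% physiological solution intragastrically at 1.0 or 25.0 mg/kg. Assessments covered embryotoxicity, offspring development, mating and fertilization capability, and reproductive function.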

[6] = Metabolism in human liver S9 fraction; type: in vitro ADME; settings: for half-life at 1 µM / half-life at 2 µM: human, liver S9 fraction
[7] = read-out: % Inhibition at 31.6μM

Chain of hKvLQT1-hminK (IKs) (P51787 whole entry): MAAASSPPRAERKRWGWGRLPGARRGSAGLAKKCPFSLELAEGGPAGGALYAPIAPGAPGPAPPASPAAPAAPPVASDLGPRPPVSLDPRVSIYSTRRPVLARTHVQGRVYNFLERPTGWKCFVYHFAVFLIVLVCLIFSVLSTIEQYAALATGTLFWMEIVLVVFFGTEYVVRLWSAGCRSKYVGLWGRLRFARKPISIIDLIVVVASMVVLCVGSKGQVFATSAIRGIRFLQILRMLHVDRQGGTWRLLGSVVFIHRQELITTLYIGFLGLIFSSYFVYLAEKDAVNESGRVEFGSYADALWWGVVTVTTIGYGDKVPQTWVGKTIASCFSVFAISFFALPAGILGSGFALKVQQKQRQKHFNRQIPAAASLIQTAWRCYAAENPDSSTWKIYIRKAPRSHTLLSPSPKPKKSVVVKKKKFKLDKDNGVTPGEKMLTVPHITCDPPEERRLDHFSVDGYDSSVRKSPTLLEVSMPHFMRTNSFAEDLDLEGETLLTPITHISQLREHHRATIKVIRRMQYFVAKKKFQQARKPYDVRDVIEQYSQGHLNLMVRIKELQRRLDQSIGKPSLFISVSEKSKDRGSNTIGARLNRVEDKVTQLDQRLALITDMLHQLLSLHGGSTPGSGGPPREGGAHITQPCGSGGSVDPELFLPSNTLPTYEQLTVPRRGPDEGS
Chain of hKv4.3-hKCh1P2.2 (Ito) (Q9UK17 whole entry): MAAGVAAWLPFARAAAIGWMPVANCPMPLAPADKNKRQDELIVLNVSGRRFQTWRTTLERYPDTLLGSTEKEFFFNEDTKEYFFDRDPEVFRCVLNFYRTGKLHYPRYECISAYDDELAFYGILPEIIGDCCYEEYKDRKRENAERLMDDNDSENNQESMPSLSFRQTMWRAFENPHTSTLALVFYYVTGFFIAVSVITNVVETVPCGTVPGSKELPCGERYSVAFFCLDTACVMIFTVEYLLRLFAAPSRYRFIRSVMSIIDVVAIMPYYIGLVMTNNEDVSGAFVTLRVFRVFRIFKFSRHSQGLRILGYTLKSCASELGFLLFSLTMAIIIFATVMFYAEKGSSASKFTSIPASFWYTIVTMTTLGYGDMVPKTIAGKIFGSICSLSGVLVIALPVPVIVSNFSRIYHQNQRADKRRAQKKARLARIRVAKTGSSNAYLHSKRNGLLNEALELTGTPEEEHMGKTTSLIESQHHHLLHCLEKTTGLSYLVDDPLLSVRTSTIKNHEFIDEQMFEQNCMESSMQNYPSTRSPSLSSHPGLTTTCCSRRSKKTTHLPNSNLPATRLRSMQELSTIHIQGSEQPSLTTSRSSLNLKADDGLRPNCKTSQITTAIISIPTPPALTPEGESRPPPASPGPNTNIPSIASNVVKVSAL
Chain of 5-HT2B receptor (P30994 whole entry): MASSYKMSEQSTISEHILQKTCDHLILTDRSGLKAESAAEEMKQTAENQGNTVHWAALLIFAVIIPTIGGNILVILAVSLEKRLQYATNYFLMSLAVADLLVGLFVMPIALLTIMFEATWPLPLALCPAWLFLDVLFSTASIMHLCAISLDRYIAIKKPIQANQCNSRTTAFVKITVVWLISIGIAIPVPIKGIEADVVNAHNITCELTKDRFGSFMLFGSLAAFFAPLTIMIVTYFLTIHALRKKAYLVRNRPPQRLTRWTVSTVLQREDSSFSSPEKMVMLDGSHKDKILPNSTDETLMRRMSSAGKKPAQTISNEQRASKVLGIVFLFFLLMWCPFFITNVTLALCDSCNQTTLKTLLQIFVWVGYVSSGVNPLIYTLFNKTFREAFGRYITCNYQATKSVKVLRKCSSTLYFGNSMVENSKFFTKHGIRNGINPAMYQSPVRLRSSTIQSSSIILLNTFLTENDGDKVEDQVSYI
Chain of H1 receptor (P35367 whole entry): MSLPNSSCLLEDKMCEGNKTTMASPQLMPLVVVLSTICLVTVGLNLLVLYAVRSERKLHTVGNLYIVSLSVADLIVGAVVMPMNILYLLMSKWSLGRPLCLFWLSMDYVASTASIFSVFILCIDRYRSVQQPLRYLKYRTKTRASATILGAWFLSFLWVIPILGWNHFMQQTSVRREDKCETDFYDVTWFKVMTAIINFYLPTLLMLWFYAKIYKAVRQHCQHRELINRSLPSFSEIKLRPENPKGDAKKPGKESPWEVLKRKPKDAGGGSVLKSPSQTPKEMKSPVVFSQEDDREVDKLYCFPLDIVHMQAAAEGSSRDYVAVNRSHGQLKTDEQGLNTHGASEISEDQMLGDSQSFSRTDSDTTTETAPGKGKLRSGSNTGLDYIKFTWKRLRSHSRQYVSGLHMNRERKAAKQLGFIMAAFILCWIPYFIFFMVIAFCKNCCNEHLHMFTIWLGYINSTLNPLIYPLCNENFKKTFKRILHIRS
Chain of hNav1.5 (Q14524 whole entry): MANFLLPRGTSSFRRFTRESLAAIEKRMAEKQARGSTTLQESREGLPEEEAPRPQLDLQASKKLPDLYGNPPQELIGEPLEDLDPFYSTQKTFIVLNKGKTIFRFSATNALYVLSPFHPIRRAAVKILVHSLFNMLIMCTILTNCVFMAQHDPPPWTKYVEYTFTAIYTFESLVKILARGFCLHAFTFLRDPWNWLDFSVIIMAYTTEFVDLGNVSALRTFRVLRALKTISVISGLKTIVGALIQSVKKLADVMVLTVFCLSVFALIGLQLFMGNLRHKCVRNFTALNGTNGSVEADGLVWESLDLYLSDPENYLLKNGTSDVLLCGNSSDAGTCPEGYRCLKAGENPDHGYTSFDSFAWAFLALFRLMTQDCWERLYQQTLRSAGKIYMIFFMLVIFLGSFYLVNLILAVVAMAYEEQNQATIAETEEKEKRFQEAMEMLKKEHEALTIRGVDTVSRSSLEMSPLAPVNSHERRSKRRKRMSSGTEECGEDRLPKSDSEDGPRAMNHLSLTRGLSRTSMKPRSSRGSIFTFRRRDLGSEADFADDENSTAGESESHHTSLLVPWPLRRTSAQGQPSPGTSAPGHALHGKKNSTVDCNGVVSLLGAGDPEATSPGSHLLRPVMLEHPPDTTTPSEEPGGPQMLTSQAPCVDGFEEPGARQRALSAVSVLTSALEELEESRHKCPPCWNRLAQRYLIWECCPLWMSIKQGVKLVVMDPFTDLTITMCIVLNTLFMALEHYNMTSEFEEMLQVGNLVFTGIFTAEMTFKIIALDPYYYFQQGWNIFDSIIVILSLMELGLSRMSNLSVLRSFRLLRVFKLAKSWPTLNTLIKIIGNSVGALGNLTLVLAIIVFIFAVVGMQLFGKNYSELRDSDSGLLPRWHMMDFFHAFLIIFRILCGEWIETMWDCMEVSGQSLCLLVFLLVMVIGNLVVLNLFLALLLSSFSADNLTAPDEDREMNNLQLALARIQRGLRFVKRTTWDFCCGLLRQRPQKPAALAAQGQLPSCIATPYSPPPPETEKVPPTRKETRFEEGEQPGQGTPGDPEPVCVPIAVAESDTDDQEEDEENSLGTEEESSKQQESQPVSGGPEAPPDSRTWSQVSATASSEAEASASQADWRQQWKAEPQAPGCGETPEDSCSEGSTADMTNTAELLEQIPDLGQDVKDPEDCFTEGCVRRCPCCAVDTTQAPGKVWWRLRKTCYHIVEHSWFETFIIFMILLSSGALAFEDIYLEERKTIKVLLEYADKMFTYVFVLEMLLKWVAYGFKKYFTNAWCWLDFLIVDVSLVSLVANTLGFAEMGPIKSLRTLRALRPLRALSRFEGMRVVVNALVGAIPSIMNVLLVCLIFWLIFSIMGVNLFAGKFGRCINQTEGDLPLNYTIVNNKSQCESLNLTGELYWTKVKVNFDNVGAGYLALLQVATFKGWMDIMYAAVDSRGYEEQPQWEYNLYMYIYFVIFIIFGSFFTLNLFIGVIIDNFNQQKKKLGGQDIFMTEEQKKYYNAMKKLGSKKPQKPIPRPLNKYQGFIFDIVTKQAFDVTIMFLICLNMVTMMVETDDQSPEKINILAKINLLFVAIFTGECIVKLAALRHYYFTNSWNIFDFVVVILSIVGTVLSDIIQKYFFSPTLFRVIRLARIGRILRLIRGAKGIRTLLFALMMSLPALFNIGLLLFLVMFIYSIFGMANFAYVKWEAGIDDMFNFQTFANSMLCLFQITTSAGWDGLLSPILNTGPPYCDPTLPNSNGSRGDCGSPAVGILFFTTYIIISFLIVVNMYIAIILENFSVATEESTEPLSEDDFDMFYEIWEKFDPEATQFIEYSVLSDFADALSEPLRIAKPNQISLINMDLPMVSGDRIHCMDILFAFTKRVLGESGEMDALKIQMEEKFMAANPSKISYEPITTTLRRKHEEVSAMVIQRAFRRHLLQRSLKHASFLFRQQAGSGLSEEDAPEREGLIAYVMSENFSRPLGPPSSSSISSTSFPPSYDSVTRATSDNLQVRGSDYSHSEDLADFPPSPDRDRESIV
Chain of 5-HT2A receptor (P28223 whole entry): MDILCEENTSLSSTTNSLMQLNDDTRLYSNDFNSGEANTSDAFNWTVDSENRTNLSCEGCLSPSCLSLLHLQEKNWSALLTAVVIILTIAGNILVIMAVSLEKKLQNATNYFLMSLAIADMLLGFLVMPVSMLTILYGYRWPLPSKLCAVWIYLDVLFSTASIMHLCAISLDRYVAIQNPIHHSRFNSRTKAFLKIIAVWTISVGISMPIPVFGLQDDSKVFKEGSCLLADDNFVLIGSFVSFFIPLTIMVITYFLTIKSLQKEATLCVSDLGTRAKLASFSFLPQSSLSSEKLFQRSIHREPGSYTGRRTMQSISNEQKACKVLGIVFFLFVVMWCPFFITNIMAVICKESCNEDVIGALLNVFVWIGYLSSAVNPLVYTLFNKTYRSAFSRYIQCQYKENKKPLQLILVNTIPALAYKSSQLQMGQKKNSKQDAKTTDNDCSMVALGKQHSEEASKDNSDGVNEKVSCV

Cc1ccc2c(c1)c1c(n2CCc2ccccc2)CCN(C)C1 [AVN-101, 2,8-dimethyl-5-penethyl-2,3,4,5-tetra-hydro-1h-pyrido[[4,3-B]]indole hydrochloride]
Ki (histamine H2 receptor): 89 nM | Ki (5-HT2C receptor): 1.2 to 2 nM | Ki (Adrenergic α2C): 0.41 to 3.6 nM | increase in the QT interval over vehicle (guinea pigs): ≤ 10% | binding [1]: does not bind | Ki (5-HT1B receptor): 720 nM | Papp (Caco-2 permeability): 19 ± 1.8 ×10⁻⁶ cm/s | Papp B→A (Caco-2 permeability): 21 ± 2.1 ×10⁻⁶ cm/s | Ki (imidazoline I2 receptor): 179 nM | activity during unpunished rewards session (male Long Evans rats): no effect observed | activity during punished conflict rewards session (male Long Evans rats; compared to vehicle): significantly increased | AUC ([2]; 2 mg): 0.0946 ± 0.0268 ng·h/mL | Cmax ([2]; 2 mg): 0.00579 ± 0.0029 ng/mL | half-life ([2]; 2 mg): 14.1 ± 10.2 h | AUC ([2]; 4 mg): 0.211 ± 0.0862 ng·h/mL | half-life ([2]; 4 mg): 8.15 ± 2.23 h | AUC ([2]; 10 mg): 0.462 ± 0.207 ng·h/mL | Cmax ([2]; 10 mg): 0.0537 ± 0.0318 ng/mL | half-life ([2]; 10 mg): 10.2 ± 2.55 h | AUC ([2]; 20 mg): 0.843 ± 0.333 ng·h/mL | Cmax ([2]; 20 mg): 0.0841 ± 0.0462 ng/mL | half-life ([2]; 20 mg): 8.18 ± 2.09 h | Tmax ([2]; male): ~1 h | half-life ([2]; male): 8 to 14 h | toxic effects (Wistar rats; 5 mg/kg PO daily): severe hepatotoxic and moderate cardiotoxic effects | toxic effects (Wistar rats; 0.25 and 0.5 mg/kg PO daily): substantially less noticeable | Ki (5-HT2A receptor): 1.2 to 2 nM | IC50 (hKvLQT1-hminK (IKs)): 22500 nM | inhibition at 31.6 µM (hKvLQT1-hminK (IKs); [7]): 55% | binding (sodium channel (Site 2)): does not bind | remaining at 0.5 h, 2 µM (CYP2D6): 0% | blockade of α methyl-serotonin-induced fundus contraction (5-HT2B receptor): effectively blocking | agonistic activity (fundus contraction) (5-HT2B receptor; AVN-101 alone): lacked intrinsic agonistic activity | IC50 (hKv4.3-hKCh1P2.2 (Ito)): 14800 nM | inhibition at 31.6 µM (hKv4.3-hKCh1P2.2 (Ito); [7]): 66% | receptor activation (H1 receptor): activated neither H1 nor H2 receptors | blockade of agonist-induced cell response (H1 receptor; 10μM histamine, Ca2+ mobilization): effectively blocked | IC50 (hERG potassium channel): 580 nM | IC50 (hNav1.5): 2400 nM | inhibition at 31.6 µM (hNav1.5; [7]): 97% | k el ([3]; 1μM): 0.352 | Remaining quantity ([3]; 7.9 min): <1% | Remaining quantity ([3]; 30 min): <1% | half-life at 1 µM ([3]; rat, liver microsomes): 1.97 min | k el at 1 μM ([3]; rat, liver microsomes): 0.00558 s⁻¹ | microsomal CLint at 1 µM ([3]; rat, liver microsomes): 703 µL/min/mg | concentration in brain-containing chamber vs plasma chamber [4]: never exceeds that of the plasma chamber | reproductive function, male rats ([5]; 1.0 and 25.0 mg/kg intragastrically daily for 48 days): no reproductive function alteration | effect in female rats dosed prior to pairing ([5]; daily for 15 days prior to pairing): reduction in the body mass increase of the pregnant rats and their posterity | embryotoxic / teratogenic effect ([5]; doses up to 25.0 mg/kg, male or female): neither embryotoxic nor teratogenic effect | half-life at 1 µM ([6]; T1/2, +NADPH+UDPGA): 0.437 h | half-life at 2 µM ([6]; T1/2, +NADPH+UDPGA): 0.982 h | half-life at 1 µM ([6]; T1/2, +NADPH): 0.413 h | half-life at 2 µM ([6]; T1/2, +NADPH): 1.45 h | metabolism with UDPGA only ([6]; phase 2 co-factor UDPGA only): no metabolism
